# Results from ChEMBL document CHEMBL4257556, “Novel 1,3,4-thiadiazole-chalcone hybrids containing catechol moiety: synthesis, antioxidant activity, cytotoxicity and DNA interaction studies” (Medchemcomm, 2018).
# Active and inactive are the calls of the source. The rule behind the calls is not given here.
# How the values were obtained:
# [1] = system: HeLa; test: Downregulation of TIMP3 gene expression in human HeLa cells at 10 uM after 24 hrs by RT-qPCR method; type: functional, cell-based
# [2] = Antioxidant activity assessed as DPPH free radical scavenging activity after 30 mins; type: functional
# Summary of the method: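 DPPH (0.05 mM in methanol) mixed with equal volume of compound (DMSO solution diluted in methanol), kept in dark at room temperature 30 min; absorbance at 517 nm, methanol control, ascorbic acid positive control. IC50 = concentration giving 50% of maximum scavenging; mean ± SD of independent triplicate experiments.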
# [3] = system: HeLa; test: Cell cycle arrest in human HeLa cells assessed as accumulation at sub-G1 phase at 2 times IC50 after 24 hrs in presence of caspase-3 inhibitor Z-DEVD-FMK by propidium iodide-staining based flow cytometric method; type: functional
# Summary of the method: (§1)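 HeLa cells pretreated 2 h with 40 μM peptide caspase inhibitor (Z-DEVD-FMK caspase-3, Z-IETD-FMK caspase-8 or Z-LEHD-FMK caspase-9), then exposed to 2×IC50 compound; subG1 fraction by propidium iodide flow cytometry, compared with samples lacking inhibitor.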
# [4] = system: MRC5; test: Cytotoxicity against human MRC5 cells assessed as decrease in cell survival after 72 hrs by MTT assay; type: cell-based; settings: MRC5, 72 h
# Summary of the method: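 HeLa (2000/well), A549 and MRC-5 (5000/well) seeded 20 h before treatment; HL-60 (7000/well) 2 h before. Five concentrations (6.25–100 μM or 3.125–50 μM) from 5 mM DMSO stocks, final DMSO ≤1%, 72 h; survival by MTT. Cisplatin positive control; three independent experiments in triplicate.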
# [5] = system: HeLa; test: Upregulation of miR-206 expression in human HeLa cells at 10 uM after 24 hrs by RT-qPCR method; type: functional, cell-based
# [6] = system: HeLa; test: Cell cycle arrest in human HeLa cells assessed as accumulation at sub-G1 phase at 2 times IC50 after 24 hrs in presence of caspase-8 inhibitor Z-IETD-FMK by propidium iodide-staining based flow cytometric method; type: functional; summary of the method: as §1
# [7] = system: HeLa; test: Downregulation of miR-155 expression in human HeLa cells at 10 uM after 24 hrs by RT-qPCR method; type: functional, cell-based
# [8] = system: HeLa; test: Cell cycle arrest in human HeLa cells assessed as accumulation at G2/M phase at 2 times IC50 after 24 hrs by propidium iodide staining-based flow cytometric method; type: functional
# Summary of the method: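 HeLa cells treated 24 h at IC50 or 2×IC50 (from 72 h assay), fixed in 70% ethanol, stored at –20 °C ≥1 week, RNase A 30 min 37 °C, propidium iodide stained; flow cytometry, 10 000 gated events. Mean ± SD of three independent experiments; one-way ANOVA with Dunnett's post-test, p < 0.05.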
# [9] = system: Calf thymus DNA; test: Displacement of Hoechst 33258 from calf thymus DNA assessed as fluorescence intensity of compound-DNA complex at 22 uM by fluorescence spectrophotometric analysis relative to control; type: nucleic-acid assay; settings: Bos taurus
# Summary of the method: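 CT-DNA 100 μM (per phosphate) in 40 mM bicarbonate pH 8.4 pretreated 20 min with Hoechst 33258 (28 μM final), then compound added stepwise. Excitation 350 nm, emission 390–550 nm, read at 444 nm, 10 nm slits; H–DNA as control. Quenching constant K by Stern–Volmer, I0/I versus r = [compound]/[DNA]; triplicate.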
# [10] = system: HeLa; test: Downregulation of miR-21 expression in human HeLa cells at 10 uM after 24 hrs by RT-qPCR method; type: functional, cell-based
# [11] = system: HeLa; test: Prooxidant activity in human HeLa cells assessed as increase in H2O2-induced reactive oxygen species at 10 uM preincubated for 24 hrs followed by H2O2 addition and measured after 30 mins by dichlorofluorescein dye-based flow cytometric method; type: functional, cell-based
# Summary of the method: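 HeLa cells pretreated 24 h with 10 μM compound, washed, loaded with 30 μM DCFH-DA in PBS 45 min at 37 °C. One portion read directly (endogenous ROS); other portion exposed to 10 mM H2O2 30 min at 37 °C. DCF green fluorescence by flow cytometry, 20 000 events per sample; mean ± SD of two independent experiments.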
compound,measurement,setting,value
Cc1cccc(C(=O)/C=C/c2ccc(C(=O)Nc3nnc(-c4ccc(O)c(O)c4)s3)cc2)c1,Activity,[1],Active
same,IC50,[2],17.2 µM
same,Activity,[3],inactive
same,IC50,[4],34.2 µM
same,Activity,[5],Active
same,Activity,[6],inactive
same,Activity,[7],inactive
same,Activity,[8],Active
same,Activity,[9],60%
same,Activity,[10],inactive
same,Activity,[11],inactive
